# Assay outcomes as filed in PubChem BioAssay.
# SUMO HTRF inh: SUMOylation inhibition. HTRF SUMOylation assay, SAE1/SAE2 + UBC9, in vitro. P63279. inhibition, % at 35 µM. actives 0.36% (n = 290,000); in the data active = inhibition above about 50%, passing the limit was not always enough
# Target sequence (P63279 whole entry, looked up): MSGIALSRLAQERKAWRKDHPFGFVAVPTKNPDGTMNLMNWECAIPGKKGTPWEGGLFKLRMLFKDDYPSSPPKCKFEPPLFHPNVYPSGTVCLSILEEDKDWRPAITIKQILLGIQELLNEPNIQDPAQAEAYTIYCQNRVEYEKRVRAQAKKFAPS
# Rin1 Abl inh: blocks binding of human Rin1 to Abl | TR-FRET Rin1/Abl binding, biochemical | AID 588664 | inhibition, % at 7.35 µM | P00519+Q13671 | actives 0.4% (n = 360,000); in the data active = inhibition above about 5%, passing the limit was not always enough
# UBC13 inh: inhibitors of human UBC13 polyubiquitin chain formation. P61088. TR-FRET. inhibition, % at 20 µM. actives 0.47% (n = 330,000). AID 485273; in the data active = inhibition above about 45%, passing the limit was not always enough
# ALR inh: blocks human ALR sulfhydryl oxidase activity. P55789. purified ALR, DTT oxidation, H2O2 HRP-luminol luminescence. inhibition, % (no concentration beside the values). actives 3.8% (n = 290,000). AID 485317;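 active = mean replicate inhibition above about 79%, with every replicate also reaching it, limit read from the data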
# Target sequence (P55789 whole entry, looked up): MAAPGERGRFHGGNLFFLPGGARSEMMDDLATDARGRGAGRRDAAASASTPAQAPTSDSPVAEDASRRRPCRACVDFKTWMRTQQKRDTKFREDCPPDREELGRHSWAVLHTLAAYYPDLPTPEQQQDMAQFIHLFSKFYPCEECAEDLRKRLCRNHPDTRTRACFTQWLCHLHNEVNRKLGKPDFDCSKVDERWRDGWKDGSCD
# RBBP9 inh: inhibitors of human serine hydrolase RBBP9 | recombinant RBBP9, FP-Rh probe fluorescence polarization | O75884 | actives 0.2% (n = 220,000) | inhibition, % at 7.94 µM;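 active = inhibition above the campaign mean of all tested compounds plus 3 SD, cut at about 14% in these data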;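 also: plate controls were DMSO wells with RBBP9 for no effect and wells lacking RBBP9 protein for full effect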
#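 system = RBBP9 protein | input = RBBP9 at 2.5 µM in dispensed solution, before mixing | measured by = fluorescence polarization (mP), excitation 525 nm, emission 598 nm | incubation = enzyme-compound preincubation 30 min, then probe labeling 45 min, 25 °C | buffer or medium = Tris-NaCl-Pluronic buffer, pH 8.0 | compound = single dose 7.94 µM | also added = FP-Rh probe, 375 nM dispensing solution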
# PREPL inhibitor: human PREPL enzyme inhibition; recombinant PREPL, fluorescence polarization activity-based probe; inhibition, % at 5.96 µM; Q4J6C6; actives 0.68% (n = 320,000);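 also: 0% = enzyme with DMSO and 100% = wells lacking enzyme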
# PREPL confirm: human PREPL inhibition, confirmation; shares compounds with PREPL inhibitor; recombinant PREPL, fluorescence polarization activity probe; inhibition, % at 5.96 µM; AID 2803; actives 67% (n = 2,000);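 also: 0% = protein with DMSO and 100% = wells lacking protein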
# Active calls of the source: *; x = no result shown. A selection: hits, their analogues and other compounds. The true share with any hit is near 4.3%. Rule as the data show it, unless noted: active = inhibition above about 43%; inactive = the rest.
SMILES,SUMO HTRF inh,Rin1 Abl inh,UBC13 inh,ALR inh,RBBP9 inh,PREPL inhibitor,PREPL confirm
CCCS(=O)(=O)c1nc(S(=O)(=O)c2ccc(C)cc2)c(N2CCN(CC)CC2)s1,7.7,2.1,-10.0,-0.1,x,10.3,x
COC(=O)CCC(=O)OC1(C)C(=O)C=C2C=C(C3CC3)N(CCc3c[nH]c4ccccc34)C=C2C1=O (centres undefined),21.2,-2.3,-30.6,x,x,63.3*,52.1*
COc1cc(/C=C2\SC(=S)N(c3cccnc3)C2=O)ccc1O,15.4,-4.8,-23.9,-1.5,-23.2,-43.4,x
Cc1ccn2c(NC3CCCC3)c(-c3ccccn3)nc2c1,-29.8,-3.9,34.2,97.8*,-0.6,72.0*,68.8*
CC(C)=CCC/C(C)=C/CNC(=O)CC1C[C@H](C(=O)N2CCOCC2)[C@@]2(C)c3[nH]c4ccccc4c3CCN2C1=O (some centres undefined),x,-2.8,28.8,-4.1,x,57.2*,33.1
Cc1noc(NS(=O)(=O)c2ccc(NC(=O)Nc3ccc(Cl)c(Cl)c3)cc2)c1C,14.5,-0.2,-21.9,54.1,-3.2,47.6*,45.7*
Cc1nc(CNC(=O)CC2C(=O)NCCN2Cc2ccc(F)cc2)cs1 (centres undefined),2.3,-1.9,4.2,-10.7,x,x,x
Cc1ccn2c(Nc3ccc4c(c3)OCO4)c(-c3ccccn3)nc2c1,44.7,-6.0,0.3,58.0,-4.8,77.5*,66.7*
COc1ccc(-n2c(CN3CCN(Cc4ccccc4)CC3)nc3ccc([N+](=O)[O-])cc3c2=O)c(OC)c1,8.7,-3.1,6.6,x,-2.6,50.7*,38.0
COc1cc2c(cc1OC)C(C)N(C(=O)c1cccs1)CC2 (centres undefined),-1.4,-5.0,-7.7,-23.5,0.3,-14.6,x
COc1ccc(C2CC(=O)Oc3c(C(CCN4CCCCC4)c4ccc(N(C)C)cc4)c(OC)cc(OC)c32)cc1 (centres undefined),-1.6,1.4,26.5,x,x,47.5*,51.2*
O=C(CCNC(=O)Cn1ccc2ccccc2c1=O)NCCN1CCc2ccccc2C1,9.3,1.6,0.3,-6.4,-5.6,14.4,x
Fc1ccc(N2CCN(c3cnc4ccccc4n3)CC2)cc1,-3.6,1.0,5.4,x,x,45.3*,38.9
COc1ccc(NS(=O)(=O)c2cc(NC(=O)c3cc(F)c(F)c(F)c3F)ccc2N2CCCC2)cc1,-24.0,2.9,-8.2,x,-16.8,46.3*,38.9
Cc1csc(NC(=O)CSc2nnc(C)s2)n1,25.0,2.1,-2.6,-4.5,-1.4,9.8,x
COc1ccc(NC(=O)N2CCN(c3ccc([N+](=O)[O-])cc3)CC2)cc1OC,-11.1,-4.4,-27.4,-35.4,7.5,46.3*,56.3*
C[C@H](CO)N1C[C@H](C)[C@@H](CN(C)C(=O)Nc2ccc(C(F)(F)F)cc2)Oc2ccc(NS(=O)(=O)c3cccs3)cc2C1=O,x,5.4,-8.8,-5.7,x,41.3,x
COc1ccc2[nH]c3c(N4CCC(O)(c5cccc(C(F)(F)F)c5)CC4)ncnc3c2c1,-9.6,-3.3,6.8,-20.9,4.5,49.7*,45.1*
C(=N\Nc1nc2ccccc2[nH]1)/c1c[nH]c2ccccc12,-126.5,0.1,0.6,99.3*,0.4,49.1*,54.1*
COC(=O)/C(=C\c1ccc2c(c1)c1ccccc1n2C)NC(=O)c1ccccc1,10.3,-2.2,-1.2,-0.7,-16.4,3.2,x
NC(N)=NC(N)=Nc1cccc2ccccc12,24.7,-0.4,-0.2,-31.2,-9.5,13.2,x
c1ccc2c(c1)CCN(c1nc3cc4c(cc3s1)OCCO4)C2,-25.2,-2.1,5.6,3.3,-1.8,48.0*,38.4
COc1ccccc1-c1nn2c(-c3ccccc3Cl)nnc2s1,-2.5,x,x,x,x,x,x
O=C(Nc1ccccc1OC(F)F)C1CC(=O)N(Cc2ccccc2)C1 (centres undefined),x,6.5,9.6,-21.4,x,-7.4,x
CCOc1ccc2[nH]c3c(N4CCc5ccccc5C4)ncnc3c2c1,-2.9,0.1,9.5,1.7,4.5,54.4*,64.9*
